ChEMBL document CHEMBL4138242, “Synthesis and antibacterial evaluation of novel cationic chalcone derivatives possessing broad spectrum antibacterial activity” (Eur J Med Chem, 2018)
The source made the active and inactive calls. The calls are words filed in the database; no cut-off is given here.

What was measured:
Salmonella enterica = assay: Antibacterial activity against Salmonella enterica ATCC 13076 after 16 to 20 hrs by broth microdilution method; format: functional
Outline: (§1)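 Broth microdilution per CLSI. Bacteria grown 4-6 h (about 10⁸ CFU/mL), then diluted to about 10⁶ CFU/mL. Medium: Mueller-Hinton broth, except Luria-Bertani broth for E. coli. Compounds in sterile water, twofold series 256-0.5 µg/mL, mixed 1:1 with inoculum, 37 °C for 16-20 h. MIC is the lowest concentration without visible growth. Duplicate wells; experiment repeated at least twice.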

Escherichia coli [1] = assay: Induction of cytoplasmic membrane depolarization in Escherichia coli ATCC 25922 at 10 to 20 ug/ml measured every 2 mins for 12 mins by DiSC35 dye-based fluorescence assay; format: functional, organism-based
Outline: (§2)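 Mid-log cells (~10⁸ CFU/mL) were suspended in PBS (S. aureus) or HEPES/glucose/KCl with EDTA (E. coli). They were preloaded with DiSC3(5) for 30 min (S. aureus) or 40 min (E. coli), and baseline fluorescence was read for 8 min. Compound was added to 20 µg/mL final, and fluorescence (ex 622/em 670 nm) was read every 2 min for 12 min. Water served as control.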

Escherichia coli [2] = assay: Induction of inner membrane permeabilization in Escherichia coli ATCC 25922 at 10 to 20 ug/ml measured every 2 mins for 12 mins by propidium iodide staining-based fluorescence assay; format: functional, organism-based
Outline: (§3)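 Mid-log cells (~10⁸ CFU/mL) were suspended in PBS (S. aureus) or HEPES/glucose/KCl (E. coli). They were preincubated with propidium iodide for 30 min (S. aureus) or 40 min (E. coli), and baseline fluorescence was read for 8 min. Compound was added to 20 µg/mL final, and fluorescence (ex 535/em 617 nm) was read every 2 min for 12 min.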

Staphylococcus aureus [3] = assay: Antibacterial activity against Staphylococcus aureus ATCC 29213 after 16 to 20 hrs by broth microdilution method; format: functional; outline: as §1
[4] = Hemolytic activity in sheep RBC after 1 hr; format: ADME, cell-based, Ovis aries, Erythrocyte; conditions: sheep red blood cells (erythrocytes)
Outline: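 Sheep red blood cells (150 µL suspension) mixed with 50 µL of compound dilutions (5120-10 µg/mL), 1 h at 37 °C, then centrifuged. Supernatant read at 540 nm. Percent hemolysis calculated relative to RBC-only control (0%) and 0.1% Triton X-100 (100%).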

Enterococcus faecalis = assay: Antibacterial activity against Enterococcus faecalis ATCC 29212 after 16 to 20 hrs by broth microdilution method; format: functional; outline: as §1
Staphylococcus aureus [5] = assay: Induction of inner membrane permeabilization in Staphylococcus aureus ATCC 29213 at 10 to 20 ug/ml measured every 2 mins for 12 mins by propidium iodide staining-based fluorescence assay; format: functional, organism-based; outline: as §3
Escherichia coli [6] = assay: Antibacterial activity against Escherichia coli ATCC 25922 after 16 to 20 hrs by broth microdilution method; format: functional; outline: as §1
Staphylococcus aureus [7] = assay: Induction of cytoplasmic membrane depolarization in Staphylococcus aureus ATCC 29213 at 10 to 20 ug/ml measured every 2 mins for 12 mins by DiSC35 dye-based fluorescence assay; format: functional, organism-based; outline: as §2

- MIC (Salmonella enterica): 8 µg/mL
- MIC (Staphylococcus aureus [3]): 0.5 µg/mL
- MIC (Enterococcus faecalis): 2 µg/mL
- MIC (Escherichia coli [6]): 2 µg/mL
Structure (SMILES): CCCCCCCC[N+](C)(C)CC(=O)Nc1ccc(C(=O)/C=C/c2cccc(F)c2F)cc1.[Cl-]
- Activity (Escherichia coli [1]): Active
- Activity (Escherichia coli [2]): Active
- HC50 at 1 h [4]: 56 µg/mL
- Activity (Staphylococcus aureus [5]): Active
- Activity (Staphylococcus aureus [7]): Active
